20 molecules from PubChem BioAssay AID624080 (The Scripps Research Institute Molecular Screening Center, 2012) can be followed below.

The test system of assay [1] is VIM-2 P. aeruginosa PA641 growth with imipenem, OD590. In words: imipenem potentiation in VIM-2 P. aeruginosa, late-stage follow-up, clinical strain PA641, imipenem synergy, MIC (AID 624080). In short, it runs like this:
(§1)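 buffer or medium = cation-adjusted Mueller-Hinton broth | signal = turbidity by absorbance at 590 nm | timing = ≥18 h at 37 °C, aerobic | dosing = compound two-fold series, checkerboard format | also added = imipenem in two-fold series along plate columns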

Assay in assay [2]: as above
The note with it: VIM-2 P. aeruginosa PA641 growth with imipenem, OD590; measured here: max imipenem fold potentiation; stronger effect = higher value. The procedure, abridged: as §1

Several values for one entry are separate records, joined by “and”; a condition that tells them apart may be missing. Identical values can stand only once. Activity calls are given as the source filed them.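 Rule for the calls: active = compound whose MIC, giving a fourfold drop in bacterial growth, is 10 µM or lower; inactive = the rest.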

The MIC is the smallest concentration in the dilution series that meets the test's criterion for growth inhibition. For `CC(C)(C)OC(=O)N1CCN(NC(=O)CN2C(=O)/C(=C/c3c(Cl)ccc(Cl)c3Cl)SC2=S)CC1`, in assay [1], the MIC is > 50 µM (inactive).

For `O=C(O)CN1C(=O)/C(=C/c2c(Cl)cccc2Cl)SC1=S`, in assay [1], the MIC was > 100 µM (inactive).

Regarding `CC(C)(C)OC(=O)N1CCN(NC(=O)CN2C(=O)/C(=C/c3c(Cl)cccc3Cl)SC2=S)CC1`, the MIC in assay [1] was > 100 µM (inactive).

On to `CC(=O)N1CCN(NC(=O)CN2C(=O)/C(=C/c3c(Cl)cccc3Cl)SC2=S)CC1`, for which, in assay [2], the fold potentiation was 2. Moreover, the MIC in assay [1] was > 50 µM (inactive).

`O=C(CN1C(=O)/C(=C/c2c(Cl)ccc(Cl)c2Cl)SC1=S)NN1CCNCC1`: the fold potentiation in assay [2] was found to be 2. Besides, the MIC in assay [1] was > 50 µM (inactive).

In the case of `O=C(CN1C(=O)/C(=C/c2c(Cl)cccc2Cl)SC1=S)NCc1ccccn1`, the fold potentiation in assay [2] was 2. For the same molecule, the MIC in assay [1] is > 100 µM (inactive).

In the case of `O=C(CN1C(=O)/C(=C/c2c(Cl)cccc2Cl)SC1=S)NN1CCCCC1`, the MIC in assay [1] is > 100 µM (inactive).

For the molecule `O=C(CN1C(=O)/C(=C/c2c(Cl)cccc2Cl)SC1=S)NN1CCNCC1`, the fold potentiation in assay [2] was 2. Further, the MIC in assay [1] was > 50 µM (inactive).

For the molecule `O=C(CN1C(=O)/C(=C/c2c(Cl)ccc(Cl)c2Cl)SC1=S)NCc1ccccn1`, in assay [1], the MIC was > 50 µM (inactive).

As for `CN1CCN(C(=O)CN2C(=O)/C(=C/c3c(Cl)ccc(Cl)c3Cl)SC2=S)CC1`, the fold potentiation in assay [2] was 4. For the same molecule, the MIC in assay [1] was > 50 µM (inactive).

As to `CN1CCN(NC(=O)CN2C(=O)/C(=C/c3c(Cl)cccc3Cl)SC2=S)CC1`, the fold potentiation in assay [2] was 2. In addition, the MIC in assay [1] is > 100 µM (inactive).

For `CN1CCN(NC(=O)CN2C(=O)/C(=C/c3c(F)cccc3Cl)SC2=S)CC1`, the MIC in assay [1] is > 50 µM (inactive).

With `O=C(CN1C(=O)/C(=C/c2c(Cl)ccc(Cl)c2Cl)SC1=S)NN1CCCCC1`, the MIC in assay [1] is > 50 µM (inactive).

Take `CN1CCN(NC(=O)CN2C(=O)/C(=C/c3c(C(F)(F)F)ccc(Cl)c3Cl)SC2=S)CC1`: the fold potentiation in assay [2] came out at 4. In addition, in assay [1], the MIC is > 50 µM (inactive).

Turning to `O=C(CN1C(=O)/C(=C/c2c(Cl)cccc2Cl)SC1=S)NN1CCN(Cc2ccccc2)CC1`, the MIC in assay [1] was > 50 µM (inactive).

Turning to `CCN(CC)OC(=O)CN1C(=O)/C(=C/c2c(Cl)cccc2Cl)SC1=S`, the MIC in assay [1] was > 100 µM (inactive).

For the molecule `CN1CCN(NC(=O)CN2C(=O)/C(=C/c3c(Cl)ccc(Cl)c3Cl)SC2=S)CC1`, the fold potentiation in assay [2] is 4 and 2. In assay [1], the MIC was > 50 µM (inactive).

Regarding `O=C(CN1C(=O)/C(=C/c2c(Cl)cccc2Cl)SC1=S)NN1CCN(C(=O)c2ccccc2)CC1`, the MIC in assay [1] is > 50 µM (inactive).

On to `CN1CCN(NC(=O)CN2C(=O)/C(=C/c3c(Cl)ccc(C(F)(F)F)c3Cl)SC2=S)CC1`, for which, in assay [2], the fold potentiation turned out to be 2. In assay [1], the MIC was > 50 µM (inactive).

In the case of `CN1CCN(NC(=O)CN2C(=O)/C(=C/c3c(F)cccc3C(F)(F)F)SC2=S)CC1`, the MIC in assay [1] is > 50 µM (inactive).
